FGF22 binding-1 – shifts melting point of recombinant human FGF22; Q9HCT0; recombinant FGF22 thermal shift, SYPRO orange fluorescence; percent of sucrose octasulfate shift, DMSO zero; activity (Tm shift, normalised), % at 9.99 µM; hit rate 1.5% among 340,000;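 active = mean Tm shift, scaled 0 neutral to 100 positive control, at about 1.3% or above, every replicate too, limit read from the data; inconclusive = no clear call, values can overlap the other calls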
E-sel inducer – induces E-selectin expression in human endothelial cells | HUVEC E-selectin immunofluorescence imaging; normalized: neutral wells 0, TNF-alpha wells 100 | activation, % at 7.58 µM | hit rate 0.37% among 260,000 | AID 686992;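 active = mean E-selectin-positive cell signal at least 10% of the positive control, reached in at least 60% of replicates, without over 20% cell loss; inconclusive = no rule given, readout overlaps actives, possibly toxicity-flagged; inactive = the rest, including those meeting only one limit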
Target sequence (P16581 whole entry, looked up): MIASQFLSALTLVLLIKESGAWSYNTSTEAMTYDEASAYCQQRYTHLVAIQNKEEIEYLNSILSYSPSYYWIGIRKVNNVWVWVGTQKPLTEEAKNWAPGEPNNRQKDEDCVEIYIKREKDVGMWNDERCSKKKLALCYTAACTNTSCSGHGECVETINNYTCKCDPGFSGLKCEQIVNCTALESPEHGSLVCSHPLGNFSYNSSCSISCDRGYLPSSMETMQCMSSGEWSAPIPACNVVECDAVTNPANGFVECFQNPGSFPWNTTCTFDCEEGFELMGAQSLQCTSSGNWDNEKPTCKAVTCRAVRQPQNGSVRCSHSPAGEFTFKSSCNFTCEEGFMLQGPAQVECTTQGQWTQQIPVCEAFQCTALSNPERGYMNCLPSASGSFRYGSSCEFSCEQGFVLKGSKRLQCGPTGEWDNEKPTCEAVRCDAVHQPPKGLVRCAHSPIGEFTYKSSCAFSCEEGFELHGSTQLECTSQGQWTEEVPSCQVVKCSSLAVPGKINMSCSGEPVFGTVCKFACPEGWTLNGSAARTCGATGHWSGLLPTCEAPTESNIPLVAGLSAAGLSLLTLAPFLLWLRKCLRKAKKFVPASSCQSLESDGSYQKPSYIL
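System: HUVEC / Compound: single concentration / Signal: immunofluorescence imaging / Read-out: percent E-selectin-positive cells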
CFTR F508del cor – correctors of CFTR F508del function in bronchial epithelial cells; activity (quench increase), % at 7.58 µM; CFBE cells, YFP halide quenching; stimulated with forskolin plus potentiator P3; % fluorescence drop versus neutral controls; hit rate 0.36% among 350,000;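 active = mean added fluorescence quench of at least 8% versus neutral control, with both replicates also reaching 8%; inconclusive = only one of the mean or replicate conditions met; inactive = mean below 8% and not both replicates reaching 8%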;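 note: cells transiently co-express mutant CFTR-F508del with the halide-sensitive YFP; corrector assay measuring rescue of mutant channel to the surface after 24 h compound exposure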
ERAP1 inh – blocks human ERAP1 aminopeptidase activity; hit rate 0.15% among 340,000; recombinant ERAP1, Leu-AMC fluorescence, 60 min; inhibition, % at 10.7 µM; Q9NZ08;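 active = mean replicate inhibition of at least 30%, or all replicates individually reaching that 30% level; inactive = mean below 30% and not every replicate reaching it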;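 note: 0% = neutral control wells and 100% = L-leucinethiol positive control wells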
DENV2 CPE – inhibitors of DENV2 cytopathic effect. DENV2-infected cells, cytopathic effect rescue, plate reader. CPE inhibition, % at 9.99 µM. hit rate 1.7% among 350,000. AID 651640; in the data active = CPE inhibition above about 20%, passing the limit was not always enough; inconclusive = no clear call, values can overlap the other calls; tested in BHK-21 cells;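 note: 0% = median of neutral control wells and 100% = median of positive control wells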
FGF22 binding-2 – FGF22 (human) binding in thermal shift | shares compounds with FGF22 binding-1 | recombinant FGF22 thermal shift, SYPRO orange fluorescence | thermal shift activity, °C (ΔTm) at 38 µM | hit rate 2% among 1,000;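 active = fitted rise in melting shift crosses a set limit at or below the top valid dose tested; inconclusive = flat fit at mid-level activity, or a poor quality fit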
FGF22 TSA – FGF22 (human) binding by thermal shift | AID 743017 | Tm shift (activity), % at 38 µM | 50 tested, under 10 active | Thermal shift assay, SYPRO orange, melting temperature shift | shares compounds with FGF22 binding-1;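 active = compounds whose fitted dose curve of melting temperature shift rises past a set threshold within the tested doses; inconclusive = flat curve at moderate activity, or poor curve fit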
SYPRO no-protein – shows thermal shift signal without protein, FGF22 counter-screen; AC50, µM (top dose mostly 38 µM); AID 743019; shares compounds with FGF22 binding-1; hit rate 2% among 1,000; compound-only SYPRO orange thermal shift counter-screen, no protein;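 active = rising signal whose fitted curve reaches the 0.54 level within the top valid dose, showing a melting point, actives reach about 13 µM in these data; inactive = the rest, including activity in the opposite direction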; note: value is where the raw curve crosses a fixed level and not half-maximal
An asterisk follows results filed as active; i = inactive; ? = inconclusive; · = no result shown; [ ] = remark or other dose. Sampled rows, rich in hits. Any-hit rate of the full collection: about 3.7%.

SMILES	FGF22 binding-1	E-sel inducer	CFTR F508del cor	ERAP1 inh	DENV2 CPE	FGF22 binding-2	SYPRO no-protein	others
Cc1ccc(-c2n[nH]c(=S)n2/N=C/c2c(C)[nH]n(-c3ccccc3)c2=O)cc1	2.7*	1	0	0	11	-0.001	i
CC(C)Oc1ccc(C(=O)NC2CCN(Cc3ccccc3)CC2)cc1	6.6*	0	-2	-1	5	0.047	i
C/C(CC(=O)Nc1cccc(Cl)c1Cl)=N\NC(=O)C(=O)NC1CCCCC1	28*	0	0	-3	3	0.051	i
C[C@H](CO)N1C[C@H](C)[C@H](CN(C)C(=O)CC2CC2)Oc2ncc(C#CC3(O)CCCC3)cc2C1=O	1.4*	0	-1	-4	-3	-0.086	i
C[C@@H]1CN([C@H](C)CO)C(=O)c2cccc(NC(=O)C3CC3)c2O[C@H]1CN(C)S(=O)(=O)c1ccc(F)cc1	·	0	-2	1	-9	·	·
CO[C@@H]1CN(C)C(=O)c2ccc(NS(=O)(=O)c3ccc(F)cc3)cc2OC[C@@H](C)N(C)C[C@H]1C	206*	0	2	2	-3	-0.009	i
Cc1ccc(CN2CCC(n3nccc3NC(=O)CCOc3ccccc3)CC2)o1	1	0	2	-4	1	·	·
O=C(C[C@H]1CC[C@@H]2[C@H](COC[C@H](O)CN2Cc2nccs2)O1)N1CCC(Cc2ccccc2)CC1	0	0	-1	·	5	·	·
O=C(Nc1ccc(S(=O)(=O)N2CCCC2)cc1)c1cccs1	2.1*	2	-4	0	2	-0.65	i	FGF22 TSA=0
COc1ccc(NC(=O)Nc2cccc3c2O[C@@H](CN(C)C(=O)NC2CCCCC2)[C@@H](C)CN([C@@H](C)CO)C3=O)cc1	0	-5	2	0	-4	·	·
O=[N+]([O-])c1ccc(CSc2nnc(Cc3ccccc3)o2)cc1	1.4*	-2	2	·	0	0.023	i
CC(=O)c1sc(NC(=O)c2cc(=O)c3ccccc3o2)nc1C	5.1*	·	-1	1	5	-0.077	i
N#C[C@H]1[C@@H](c2ccccc2-c2ccccc2F)[C@H](CO)N1C(=O)C1CC1	0	0	0	-1	26*	·	·
CCCCCCC12Cc3cc(OC)c(OC)cc3C(O1)c1c(cc(C)oc1=O)O2 (stereo unspecified)	0	0	1	-4	-12	·	·
COCCNC(=O)[C@H]1[C@H](CO)[C@H]2Cn3c(ccc(-c4ccc(F)cc4)c3=O)[C@@H]1N2C(=O)NC(C)C	14*	0	4	-3	-4	0.26[42 µM]	i
CC(=O)Nc1ccc2sc(C)nc2c1	38*	1	0	·	-1	0.15	i
C[C@@H]1CN([C@@H](C)CO)C(=O)c2cc(NS(=O)(=O)c3ccc(F)cc3)ccc2O[C@@H](C)CCCCO[C@H]1CN(C)C(=O)Nc1ccccc1	0	0	-1	·	6	·	·
COC(=O)CCc1ccc(O)cc1	0	·	-1	2	-9	·	·
COc1cc(NC(=S)NCc2cccnc2)cc(OC)c1	0	·	1	1	·	·	·
C[C@@H]1CN([C@@H](C)CO)C(=O)CCCn2cc(nn2)CO[C@@H]1CN(C)S(=O)(=O)c1ccc2c(c1)OCCCO2	0	0	-1	-3	?	·	·
O=C(OCc1cccc([N+](=O)[O-])c1)c1cccnc1Cl	0	1	-3	-8	-5	·	·
O=C(Cn1cc(COc2ccc(Br)cc2)nn1)c1ccc(O)cc1	1.5*	0	1	0	-7	0.019	i
CO[C@@H]1CN(C)C(=O)c2ccc(NS(=O)(=O)c3cccc(F)c3)cc2OC[C@H](C)N(C(=O)Cc2cccnc2)C[C@H]1C	0	0	0	-1	-1	·	·
O=C(NC1CC1)c1cccc(NC(=O)c2cnn(-c3ccccc3)n2)c1	1.4*	0	0	1	·	0.036	i
Cc1ccc(S(=O)(=O)N[C@@H]2CC[C@@H](CC(=O)NCCN3CCCCC3)O[C@H]2CO)cc1	0	0	-1	0	-6	·	·
SMILES	FGF22 binding-1	E-sel inducer	CFTR F508del cor	ERAP1 inh	DENV2 CPE	FGF22 binding-2	SYPRO no-protein	others
Cc1ccc2cc(CN(CC3CCCO3)C(=S)NCc3ccco3)c(=O)[nH]c2c1 (stereo unspecified)	0	0	-1	0	-6	·	·
CN(C)C1=C(Cl)C(=O)N(c2ccc(Cl)c(Cl)c2)C1=O	0	0	-3	2	13	·	·
Cn1c(=O)n2n(c1=O)[C@H](C1CC1)C=C1CN3[C@@H]([C@H](Cc4ccccc4)OC(=O)[C@@H]3Cc3ccccc3)[C@@H]12	0	·	-2	2	-1	·	·
O=C1C(=O)C(c2ccccc2)C(=O)C1c1ccccc1 (stereo unspecified)	5.8*	0	0	0	6	0.007	i
O=C(OCC(=O)c1cccs1)c1cccc(C(=O)OCC(=O)c2cccs2)n1	2.2*	·	-1	-2	-4	0.026	i
C[C@@H]1CN([C@@H](C)CO)C(=O)c2cc(-c3ccc(C#N)cc3)cnc2O[C@H]1CN(C)C(=O)Nc1ccccc1	1	0	1	2	1	·	·
CCOc1ccc2nc(N3CCCCCC3)sc2c1	0	·	-4	4	-4	·	·
CCCCCCCCOC(=O)C[N+](C)(C)C/C=C(/C)Cl	0	·	-1	12	9	·	·
O=C(O)c1cccc(NS(=O)(=O)c2ccc(Cl)c(C(=O)Nc3cccc([N+](=O)[O-])c3)c2)c1	1.8*	·	0	·	7	-0.072	i
Cc1ccc(C(NC(=O)NN2CCN(C)CC2)C(Cl)Cl)cc1F (stereo unspecified)	0	·	3	-1	-8	·	·
O=C(C[C@@H]1C[C@@H]2c3cc(NC(=O)C4CCC4)ccc3O[C@@H]2[C@H](CO)O1)NCc1ccccc1	0	-1	-1	3	4	·	·
Nc1nc(-c2cccnc2)nn1C(=O)c1ccc(F)cc1	1.7*	-4	2	-16	-4	0.22	i
COCC(=O)Nc1ccc2c(c1)C(=O)N(C)[C@@H]1CC[C@H](CC(=O)OC)O[C@@H]1CO2	-1	0	1	·	-2	·	·
Cc1ccc(S(=O)(=O)Nc2ccc3c(c2)C(=O)N([C@@H](C)CO)C[C@H](C)[C@@H](CN(C)CC2CCCCC2)O3)cc1	1.5*	1	4	-2	-8	0.15[42 µM]	i
Cc1nc2ccc(C(=O)N/N=C/c3ccccc3O)cc2[nH]1	1.5*	1	2	2	3	0.001	i
